What was measured:
[1] = molecular target: T1, Serine/threonine-protein kinase Chk1 (Homo sapiens) (UniProt O14757); experiment: Inhibition of CHK1 at 30 uM by microfluidic mobility shift assay
T1 sequence (whole entry): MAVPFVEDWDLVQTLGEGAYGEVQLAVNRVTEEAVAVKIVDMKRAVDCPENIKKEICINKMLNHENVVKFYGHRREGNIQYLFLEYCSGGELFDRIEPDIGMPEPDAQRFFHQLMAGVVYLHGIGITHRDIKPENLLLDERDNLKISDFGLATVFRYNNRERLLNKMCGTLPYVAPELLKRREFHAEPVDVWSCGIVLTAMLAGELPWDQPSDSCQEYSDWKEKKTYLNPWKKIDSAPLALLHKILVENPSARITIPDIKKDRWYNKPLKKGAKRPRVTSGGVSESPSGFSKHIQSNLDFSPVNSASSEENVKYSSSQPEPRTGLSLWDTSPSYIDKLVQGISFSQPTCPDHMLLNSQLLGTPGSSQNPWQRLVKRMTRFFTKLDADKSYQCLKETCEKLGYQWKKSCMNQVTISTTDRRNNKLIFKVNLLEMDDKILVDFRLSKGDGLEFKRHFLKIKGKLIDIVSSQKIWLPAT
Summary of the method: (§1)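 Single-concentration screen, singlicate, 30 uM final (diluted from 1 mM DMSO solutions), fluorescently tagged peptide substrate appropriate to each kinase, ATP at apparent Km for each protein. Phosphorylated and unphosphorylated peptides separated electrophoretically; conversion is the phosphorylated peak area over the sum of both peaks. No-inhibitor and no-ATP controls; H89 reference on each plate.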

[2] = molecular target: Mitogen-activated protein kinase 14 (Homo sapiens, UniProt Q16539); experiment: Inhibition of p38alpha at 30 uM by microfluidic mobility shift assay; summary of the method: as §1
Mitogen-activated protein kinase 14, sequence (Q16539 whole entry): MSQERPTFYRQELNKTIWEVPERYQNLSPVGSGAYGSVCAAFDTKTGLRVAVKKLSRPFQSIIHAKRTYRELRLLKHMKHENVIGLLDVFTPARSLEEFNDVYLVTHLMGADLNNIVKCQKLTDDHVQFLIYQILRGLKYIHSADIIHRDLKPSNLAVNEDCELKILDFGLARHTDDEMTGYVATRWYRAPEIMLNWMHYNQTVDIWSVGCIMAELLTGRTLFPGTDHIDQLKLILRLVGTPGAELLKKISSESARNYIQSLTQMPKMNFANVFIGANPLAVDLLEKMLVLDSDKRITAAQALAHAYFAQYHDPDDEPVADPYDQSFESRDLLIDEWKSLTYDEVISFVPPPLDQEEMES

[3] = molecular target: Tyrosine-protein kinase Lck (Homo sapiens, UniProt P06239); experiment: Inhibition of LCK at 30 uM by microfluidic mobility shift assay; summary of the method: as §1
[4] = molecular target: Glycogen synthase kinase-3 beta (Homo sapiens) (UniProt P49841); experiment: Inhibition of GSK3B at 30 uM by microfluidic mobility shift assay; summary of the method: as §1
Glycogen synthase kinase-3 beta (Homo sapiens), sequence (P49841 whole entry, looked up): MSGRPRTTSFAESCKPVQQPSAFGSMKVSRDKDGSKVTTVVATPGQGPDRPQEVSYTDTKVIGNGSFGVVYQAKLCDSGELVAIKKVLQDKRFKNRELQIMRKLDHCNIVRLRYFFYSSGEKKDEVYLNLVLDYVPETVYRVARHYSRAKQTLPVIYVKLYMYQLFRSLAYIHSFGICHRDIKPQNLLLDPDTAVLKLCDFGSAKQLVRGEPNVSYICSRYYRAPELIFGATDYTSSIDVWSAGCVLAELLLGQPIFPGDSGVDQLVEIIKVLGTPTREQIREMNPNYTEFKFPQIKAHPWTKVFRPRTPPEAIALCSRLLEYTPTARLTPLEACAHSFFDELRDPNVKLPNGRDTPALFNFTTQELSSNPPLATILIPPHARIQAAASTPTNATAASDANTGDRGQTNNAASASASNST

[5] = molecular target: Tyrosine-protein kinase Lyn (Homo sapiens, UniProt P07948); experiment: Inhibition of LYN at 30 uM by microfluidic mobility shift assay; summary of the method: as §1
Tyrosine-protein kinase Lyn, sequence (P07948 2-512 limits assumed): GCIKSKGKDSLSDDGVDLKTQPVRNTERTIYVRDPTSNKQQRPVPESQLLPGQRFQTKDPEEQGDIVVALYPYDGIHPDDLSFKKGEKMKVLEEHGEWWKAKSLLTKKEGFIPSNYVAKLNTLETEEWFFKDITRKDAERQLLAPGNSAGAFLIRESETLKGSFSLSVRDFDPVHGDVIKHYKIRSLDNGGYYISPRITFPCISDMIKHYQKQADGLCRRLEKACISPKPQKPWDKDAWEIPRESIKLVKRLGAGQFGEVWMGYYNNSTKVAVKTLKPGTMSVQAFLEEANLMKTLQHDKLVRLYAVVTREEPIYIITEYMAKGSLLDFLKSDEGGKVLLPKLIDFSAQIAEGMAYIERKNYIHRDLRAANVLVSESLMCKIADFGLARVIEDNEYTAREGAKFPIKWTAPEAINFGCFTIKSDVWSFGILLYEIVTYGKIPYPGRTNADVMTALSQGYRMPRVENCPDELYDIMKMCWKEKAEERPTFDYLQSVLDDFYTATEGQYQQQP

[6] = molecular target: Ribosomal protein S6 kinase alpha-1 (Homo sapiens) (UniProt Q15418); experiment: Inhibition of RSK1 at 30 uM by microfluidic mobility shift assay; summary of the method: as §1
Ribosomal protein S6 kinase alpha-1 (Homo sapiens), sequence (Q15418 whole entry): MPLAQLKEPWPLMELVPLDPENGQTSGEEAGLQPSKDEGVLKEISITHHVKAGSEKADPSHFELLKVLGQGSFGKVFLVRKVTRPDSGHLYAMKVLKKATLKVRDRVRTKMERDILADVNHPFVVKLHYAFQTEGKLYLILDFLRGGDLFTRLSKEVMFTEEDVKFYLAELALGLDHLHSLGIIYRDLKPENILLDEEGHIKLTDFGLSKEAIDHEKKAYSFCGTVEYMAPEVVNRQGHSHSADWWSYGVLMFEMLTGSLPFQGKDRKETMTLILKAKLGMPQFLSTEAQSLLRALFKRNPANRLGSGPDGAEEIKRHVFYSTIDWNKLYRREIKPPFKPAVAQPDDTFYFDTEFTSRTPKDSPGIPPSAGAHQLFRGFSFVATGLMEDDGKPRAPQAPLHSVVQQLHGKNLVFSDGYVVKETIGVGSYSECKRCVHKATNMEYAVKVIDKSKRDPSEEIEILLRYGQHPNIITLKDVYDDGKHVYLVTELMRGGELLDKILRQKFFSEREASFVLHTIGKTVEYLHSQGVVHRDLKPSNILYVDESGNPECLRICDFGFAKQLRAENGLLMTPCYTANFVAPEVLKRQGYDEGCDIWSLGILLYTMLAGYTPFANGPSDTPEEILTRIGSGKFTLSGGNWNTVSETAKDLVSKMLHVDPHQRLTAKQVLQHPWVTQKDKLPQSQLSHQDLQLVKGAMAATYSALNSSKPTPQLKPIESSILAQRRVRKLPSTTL

[7] = molecular target: Serine/threonine-protein kinase Chk2 (Homo sapiens, UniProt O96017); experiment: Inhibition of CHK2 at 30 uM by microfluidic mobility shift assay; summary of the method: as §1
Serine/threonine-protein kinase Chk2, sequence (O96017 whole entry): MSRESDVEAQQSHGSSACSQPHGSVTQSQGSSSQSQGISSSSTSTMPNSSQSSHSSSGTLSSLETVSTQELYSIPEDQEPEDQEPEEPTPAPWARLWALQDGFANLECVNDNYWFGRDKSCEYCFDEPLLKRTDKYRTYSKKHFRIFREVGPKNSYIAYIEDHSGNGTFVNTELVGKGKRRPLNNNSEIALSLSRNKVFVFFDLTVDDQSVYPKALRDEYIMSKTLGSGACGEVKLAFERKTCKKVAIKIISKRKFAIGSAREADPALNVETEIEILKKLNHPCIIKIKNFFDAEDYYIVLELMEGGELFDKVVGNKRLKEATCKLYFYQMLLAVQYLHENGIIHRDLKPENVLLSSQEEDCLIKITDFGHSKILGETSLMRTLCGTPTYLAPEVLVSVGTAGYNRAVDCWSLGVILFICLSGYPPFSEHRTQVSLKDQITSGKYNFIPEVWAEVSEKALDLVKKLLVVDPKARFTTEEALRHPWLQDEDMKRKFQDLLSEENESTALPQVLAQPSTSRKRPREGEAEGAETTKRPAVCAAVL

[8] = molecular target: Mitogen-activated protein kinase 3 (Homo sapiens) (UniProt P27361); experiment: Inhibition of ERK1 at 30 uM by microfluidic mobility shift assay; summary of the method: as §1
Mitogen-activated protein kinase 3 (Homo sapiens), sequence (P27361 whole entry): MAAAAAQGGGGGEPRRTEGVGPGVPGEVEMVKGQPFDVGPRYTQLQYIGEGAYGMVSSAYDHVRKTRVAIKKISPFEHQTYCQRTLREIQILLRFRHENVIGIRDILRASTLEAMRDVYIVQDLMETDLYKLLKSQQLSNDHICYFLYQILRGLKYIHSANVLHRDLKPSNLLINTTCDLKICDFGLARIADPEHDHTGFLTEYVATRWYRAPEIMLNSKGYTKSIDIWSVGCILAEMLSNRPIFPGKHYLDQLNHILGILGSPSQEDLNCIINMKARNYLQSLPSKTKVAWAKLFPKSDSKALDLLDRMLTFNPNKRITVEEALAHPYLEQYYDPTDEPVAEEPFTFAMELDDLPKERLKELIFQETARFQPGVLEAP

[9] = molecular target: RAC-beta serine/threonine-protein kinase (Homo sapiens) (UniProt P31751); experiment: Inhibition of AKT2 at 30 uM by microfluidic mobility shift assay; summary of the method: as §1
RAC-beta serine/threonine-protein kinase (Homo sapiens), sequence (P31751 whole entry): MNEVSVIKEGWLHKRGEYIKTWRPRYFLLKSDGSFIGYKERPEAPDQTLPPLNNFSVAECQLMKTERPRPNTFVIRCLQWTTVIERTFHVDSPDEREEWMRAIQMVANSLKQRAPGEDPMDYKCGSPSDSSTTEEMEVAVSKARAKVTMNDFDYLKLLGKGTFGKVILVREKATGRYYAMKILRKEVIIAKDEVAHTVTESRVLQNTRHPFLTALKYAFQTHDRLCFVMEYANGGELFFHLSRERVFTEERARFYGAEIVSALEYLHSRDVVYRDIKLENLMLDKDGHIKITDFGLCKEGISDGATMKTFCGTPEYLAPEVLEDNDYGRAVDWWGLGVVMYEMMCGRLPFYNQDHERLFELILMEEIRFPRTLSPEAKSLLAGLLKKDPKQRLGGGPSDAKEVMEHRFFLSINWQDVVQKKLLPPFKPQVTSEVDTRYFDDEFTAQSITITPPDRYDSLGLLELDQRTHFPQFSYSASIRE

[10] = molecular target: T2, Aurora kinase A (Homo sapiens) (UniProt O14965); experiment: Inhibition of AurA at 30 uM by microfluidic mobility shift assay; summary of the method: as §1
T2 sequence (whole entry): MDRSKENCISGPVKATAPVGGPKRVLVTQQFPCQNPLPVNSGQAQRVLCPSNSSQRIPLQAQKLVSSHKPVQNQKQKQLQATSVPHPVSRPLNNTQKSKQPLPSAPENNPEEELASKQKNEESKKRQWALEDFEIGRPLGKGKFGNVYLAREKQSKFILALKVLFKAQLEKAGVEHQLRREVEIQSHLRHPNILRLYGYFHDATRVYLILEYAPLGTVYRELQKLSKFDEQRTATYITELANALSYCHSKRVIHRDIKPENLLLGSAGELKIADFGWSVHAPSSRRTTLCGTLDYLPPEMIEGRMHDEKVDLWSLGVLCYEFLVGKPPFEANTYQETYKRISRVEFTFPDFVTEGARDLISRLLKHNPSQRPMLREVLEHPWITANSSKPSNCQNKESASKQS

[11] = molecular target: Mitogen-activated protein kinase 1 (Homo sapiens) (UniProt P28482); experiment: Inhibition of ERK2 at 30 uM by microfluidic mobility shift assay; summary of the method: as §1
[12] = Inhibition of PKA at 30 uM by microfluidic mobility shift assay; summary of the method: as §1
[13] = molecular target: Tyrosine-protein kinase Fyn (Homo sapiens, UniProt P06241); experiment: Inhibition of FYN at 30 uM by microfluidic mobility shift assay; summary of the method: as §1
Tyrosine-protein kinase Fyn, sequence (P06241 2-537 limits assumed): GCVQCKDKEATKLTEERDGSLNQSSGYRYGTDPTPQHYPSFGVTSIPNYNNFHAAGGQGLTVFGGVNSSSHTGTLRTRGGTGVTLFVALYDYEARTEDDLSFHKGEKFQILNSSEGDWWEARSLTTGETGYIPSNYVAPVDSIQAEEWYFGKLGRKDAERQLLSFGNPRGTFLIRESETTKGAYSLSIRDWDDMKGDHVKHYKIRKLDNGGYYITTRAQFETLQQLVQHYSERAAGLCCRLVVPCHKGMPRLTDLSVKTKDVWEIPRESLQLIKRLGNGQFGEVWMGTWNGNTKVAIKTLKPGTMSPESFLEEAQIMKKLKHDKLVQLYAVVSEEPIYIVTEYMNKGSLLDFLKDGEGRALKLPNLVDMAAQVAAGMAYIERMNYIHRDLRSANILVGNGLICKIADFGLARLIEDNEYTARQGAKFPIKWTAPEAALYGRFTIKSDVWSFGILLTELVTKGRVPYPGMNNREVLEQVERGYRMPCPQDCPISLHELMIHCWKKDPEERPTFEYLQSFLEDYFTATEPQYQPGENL

[14] = molecular target: MAP kinase-activated protein kinase 2 (Homo sapiens, UniProt P49137); experiment: Inhibition of MAPKAPK2 at 30 uM by microfluidic mobility shift assay; summary of the method: as §1
MAP kinase-activated protein kinase 2, sequence (P49137 whole entry, looked up): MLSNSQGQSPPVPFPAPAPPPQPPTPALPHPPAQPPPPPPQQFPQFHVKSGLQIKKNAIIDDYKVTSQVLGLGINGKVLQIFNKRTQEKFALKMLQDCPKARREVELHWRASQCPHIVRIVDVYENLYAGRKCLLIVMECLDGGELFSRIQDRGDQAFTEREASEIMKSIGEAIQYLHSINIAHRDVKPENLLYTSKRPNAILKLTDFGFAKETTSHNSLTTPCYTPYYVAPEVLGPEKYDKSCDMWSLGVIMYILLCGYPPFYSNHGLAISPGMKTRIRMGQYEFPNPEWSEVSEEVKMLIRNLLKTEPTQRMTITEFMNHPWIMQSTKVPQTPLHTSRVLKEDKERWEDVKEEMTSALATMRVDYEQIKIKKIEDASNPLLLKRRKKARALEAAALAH

[15] = molecular target: RAC-alpha serine/threonine-protein kinase (Homo sapiens) (UniProt P31749); experiment: Inhibition of AKT1 at 30 uM by microfluidic mobility shift assay; summary of the method: as §1
RAC-alpha serine/threonine-protein kinase (Homo sapiens), sequence (P31749 whole entry): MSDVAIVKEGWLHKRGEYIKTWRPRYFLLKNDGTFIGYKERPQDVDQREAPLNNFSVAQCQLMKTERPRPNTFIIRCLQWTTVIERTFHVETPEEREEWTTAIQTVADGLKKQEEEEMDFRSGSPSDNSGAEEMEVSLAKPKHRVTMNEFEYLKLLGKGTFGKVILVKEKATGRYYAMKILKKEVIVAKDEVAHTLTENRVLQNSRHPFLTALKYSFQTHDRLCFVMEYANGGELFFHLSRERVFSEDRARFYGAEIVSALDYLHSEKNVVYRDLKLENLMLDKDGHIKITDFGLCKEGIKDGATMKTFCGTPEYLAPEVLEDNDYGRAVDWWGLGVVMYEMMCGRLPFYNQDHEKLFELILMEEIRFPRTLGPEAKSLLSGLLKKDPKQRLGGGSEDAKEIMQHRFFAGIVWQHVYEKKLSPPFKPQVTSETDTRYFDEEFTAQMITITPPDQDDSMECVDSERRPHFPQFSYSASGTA

[16] = molecular target: T3, Serine/threonine-protein kinase D2 (Homo sapiens) (UniProt Q9BZL6); experiment: Inhibition of PKD2 at 30 uM by microfluidic mobility shift assay; summary of the method: as §1
T3 sequence (whole entry): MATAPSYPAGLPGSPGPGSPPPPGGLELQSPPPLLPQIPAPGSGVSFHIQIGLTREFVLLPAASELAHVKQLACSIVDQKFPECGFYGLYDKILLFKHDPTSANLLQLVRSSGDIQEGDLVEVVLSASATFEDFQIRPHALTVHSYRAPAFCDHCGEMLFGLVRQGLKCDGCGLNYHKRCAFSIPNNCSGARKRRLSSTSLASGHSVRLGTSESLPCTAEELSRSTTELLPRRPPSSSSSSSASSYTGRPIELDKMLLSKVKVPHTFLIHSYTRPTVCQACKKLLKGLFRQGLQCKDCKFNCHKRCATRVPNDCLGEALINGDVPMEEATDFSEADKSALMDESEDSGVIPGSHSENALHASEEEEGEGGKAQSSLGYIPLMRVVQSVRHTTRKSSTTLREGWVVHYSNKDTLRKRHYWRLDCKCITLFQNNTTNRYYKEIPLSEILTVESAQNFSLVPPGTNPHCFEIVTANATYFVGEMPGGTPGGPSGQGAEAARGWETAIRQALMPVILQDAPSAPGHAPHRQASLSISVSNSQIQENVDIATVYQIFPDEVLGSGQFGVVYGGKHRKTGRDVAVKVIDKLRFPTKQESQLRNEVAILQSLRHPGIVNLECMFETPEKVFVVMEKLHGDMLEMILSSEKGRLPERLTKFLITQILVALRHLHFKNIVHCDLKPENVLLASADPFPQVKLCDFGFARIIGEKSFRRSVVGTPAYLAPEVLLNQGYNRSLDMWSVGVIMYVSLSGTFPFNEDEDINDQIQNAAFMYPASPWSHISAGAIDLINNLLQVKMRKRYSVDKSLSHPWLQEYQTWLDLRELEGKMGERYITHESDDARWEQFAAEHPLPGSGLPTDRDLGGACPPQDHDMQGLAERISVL

SMILES	inhibition [1] [%]	inhibition [2] [%]	inhibition [3] [%]	inhibition [4] [%]	inhibition [5] [%]	inhibition [6] [%]	inhibition [7] [%]	inhibition [8] [%]	inhibition [9] [%]	inhibition [10] [%]	inhibition [11] [%]	inhibition [12] [%]	inhibition [13] [%]	inhibition [14] [%]	inhibition [15] [%]	inhibition [16] [%]
Nc1n[nH]c2cc(-c3ccccn3)[nH]c(=O)c12	29	17	56	60	49	24	47	11	8	38	12	42	54	41	2	33
Cn1nc(N)c2c(=O)[nH]c(-c3ccccc3)cc21	25	7	22	66	22	8	16	19	4	14	13	7	26	37	8	14
CC(=O)Nc1nn(C)c2cc(-c3ccccc3)[nH]c(=O)c12	4	5	8	17	13	4	4	3	40	2	2	-2	21	9	-9	9
Nc1n[nH]c2cc(-c3ccncc3)[nH]c(=O)c12	21	1	37	95	39	22	34	57	4	43	38	55	28	37	2	29
Cc1cc2c(c(N)nn2C)c(=O)[nH]1	-8	6	-1	1		2	3	-2	4	4	8	-3	-8	29	11	5
Cc1cc2c(c(NC(=O)Nc3ccccc3)nn2C)c(=O)[nH]1	5	7	12	2	16		2	4	11	10	7	-6	7	0	4	-4

More lines, now with the values ahead:

inhibition [1] [%]	inhibition [2] [%]	inhibition [3] [%]	inhibition [4] [%]	inhibition [5] [%]	inhibition [6] [%]	inhibition [7] [%]	inhibition [8] [%]	inhibition [9] [%]	inhibition [10] [%]	inhibition [11] [%]	inhibition [12] [%]	inhibition [13] [%]	inhibition [14] [%]	inhibition [15] [%]	inhibition [16] [%]	SMILES
6	6	6	14	6	0	5	5	1	20	2	0	12	8	10	17	Cn1nc2c3c(nc(-c4ccccc4)cc31)NCC(=O)N2
7	0	4	13	1	-6	-1	0	16	-8	3	-2	11	1	1	8	Cc1cc2c(c(NS(C)(=O)=O)nn2C)c(=O)[nH]1
5	38	75	14	90	4	-3	8	0	10	3	-6	88	7	16	28	COc1ccc(-c2cc3nn(-c4ccccc4)c(N)c3c(=O)[nH]2)cc1
11	-1	11	58	19	18	18	13	25	31	7	10	20	24	13	21	COc1ccc(-c2c(C)[nH]c(=O)c3c(N)nn(C)c23)cc1
7	32	91	11	97	6	3	4	8	30	6	0	96	4	4	15	Nc1c2c(=O)[nH]c(-c3ccccn3)cc2nn1-c1ccccc1
9	2	5	52	7		5	4	2	3	3	2	8	18	-2	6	Cc1nc(N)c2c(=O)[nH]c(C)cc2n1

— ChEMBL document CHEMBL1811853, “Design and evaluation of 3-aminopyrazolopyridinone kinase inhibitors inspired by the natural product indirubin” (Bioorg Med Chem, 2011)
